# Compound activity (PubChem BioAssay)
# An excerpt weighted towards active compounds, which were near 3.5% of everything screened.
# RGS4 block = inhibitors of human RGS4 | B-score at 10 µM | P49798 | HEK293 M3R/RGS4 inducible, Fluo-4 calcium flux; stronger effect = higher value; triggered by carbachol at its EC20 | 310,000 compounds, 0.45% hits;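 active means B-score, a plate-corrected calcium signal, over three deviations above library mean, with baseline fluorescence within five deviations of library mean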;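 further: RGS4 expression induced by doxycycline in cells with stable M3 receptor; B-score is computed from the integrated fluorescence ratio over baseline after carbachol; higher B-score means a larger calcium signal and so more RGS4 inhibition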
# Target sequence (P49798 whole entry, looked up): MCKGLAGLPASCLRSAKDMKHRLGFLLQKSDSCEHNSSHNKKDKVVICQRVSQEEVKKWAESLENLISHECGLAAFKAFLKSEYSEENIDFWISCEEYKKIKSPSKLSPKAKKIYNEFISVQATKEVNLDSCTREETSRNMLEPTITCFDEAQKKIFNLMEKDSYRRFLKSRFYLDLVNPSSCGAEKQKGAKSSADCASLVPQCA
# MrgX1 PAM = allosterically activates human MrgX1 receptor signaling; MrgX1-HEK293, Fluo-4 calcium flux, FDSS; stronger effect = higher value; B-score at 10 µM; 310,000 compounds, 0.63% hits; AID 588675;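 active means plate-corrected calcium response at least 3 library SD above typical, normal starting fluorescence, not activating the receptor alone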;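 further: compound read alongside a low EC10 to EC30 dose of BAM8-22 agonist; peak minus trough fluorescence over baseline measured at the second addition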
# Target sequence (Q96LB2 whole entry, looked up): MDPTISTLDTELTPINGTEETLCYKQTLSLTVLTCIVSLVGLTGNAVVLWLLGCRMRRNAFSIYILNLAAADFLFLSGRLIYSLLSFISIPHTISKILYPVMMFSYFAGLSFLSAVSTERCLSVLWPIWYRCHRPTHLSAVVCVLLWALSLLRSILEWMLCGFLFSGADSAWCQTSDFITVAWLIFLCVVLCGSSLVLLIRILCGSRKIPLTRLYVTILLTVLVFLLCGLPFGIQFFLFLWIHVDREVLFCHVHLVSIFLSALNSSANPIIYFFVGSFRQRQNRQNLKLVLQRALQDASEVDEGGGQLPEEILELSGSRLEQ
# RGS4 pot = potentiators or activators of RGS4; HEK293 M3R/inducible RGS4, carbachol calcium flux Fluo4; stronger effect = lower value; B-score at 10 µM; 310,000 compounds, 0.92% hits;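 active means B-score of the integrated calcium signal more than 4 SD below the library mean, with starting fluorescence not abnormally high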;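 further: negative B-score means reduced calcium response which marks RGS4 activation or potentiation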
#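 Detection: kinetic calcium fluorescence imaging with Fluo4-AM dye, 2 µM / Material: HEK293 cells with stable M3R and inducible RGS4 / Schedule: recording 10 s baseline at 1 Hz, 100 s post-agonist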
# MrgX1 antag = blocks BAM8-22 activation of human MrgX1 receptor; Q96LB2; MRGX1-HEK293 calcium flux, Fluo-4, BAM8-22 antagonism; stronger effect = lower value; B-score at 10 µM; 310,000 compounds, 1.3% hits;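 active means calcium-response B-score plate-corrected more than 3 library SD below zero, starting fluorescence within 5 deviations, no agonist response on first addition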;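 further: peak minus trough fluorescence over baseline after final BAM8-22 challenge near maximal dose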
# MrgX1 agonist = agonists of human MrgX1 receptor; MrgX1-HEK293 cells, Fluo-4 calcium fluorescence, agonist mode; stronger effect = higher value; B-score at 10 µM; 310,000 compounds, 0.44% hits; AID 588627;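 active means calcium response B-score plate-corrected fluorescence ratio at least 3 library SD, with starting fluorescence B-score inside 5 SD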
#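 Test system: HEK293 cells stably expressing human MrgX1 receptor; amount: 15,000 cells per well; doses: compound delivered in addition one of three; times: overnight plating before 1 h dye loading; detection: Fluo-4 NW calcium-flux fluorescence, kinetic read; read-out basis: B-scored fluorescence response ratio; controls: positive and negative controls per plate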
# Hits are given with their value; – = inactive; · = no result shown.
SMILES,RGS4 block,MrgX1 PAM,RGS4 pot,MrgX1 antag,MrgX1 agonist
CCOC(=O)c1oc2ccc(CNCCO)c(Cl)c2c1C,–,–,–,–,–
CCN(CC)CC(=O)N1c2ccccc2Sc2ccc(Cl)cc21,–,–,-9.75,–,–
Cn1nc(C(=O)NCCOc2ccccc2)c2ccccc2c1=O,–,10,–,–,–
CCOC(=O)N1CCN(C(=O)CCCn2c(=S)[nH]c3ccccc3c2=O)CC1,–,–,–,–,–
CCOc1ccc(S(=O)(=O)Nc2ccc(S(=O)(=O)N3CCCC3)cc2)cc1,–,–,–,–,–
CN(C)c1ccc(/C=C2\SC(=S)N(Nc3ncc(C(F)(F)F)cc3Cl)C2=O)cc1,–,13,–,–,–
CC(C)c1ccccc1NC(=O)CNCCOc1ccccc1F,–,–,-7.2,–,–
CSCC[C@H](NC(=O)c1ccc2ccccc2c1)C(=O)N1CCC2(CC1)NCCc1[nH]cnc12,–,–,-7.61,–,–
CCC(C)c1ccc(C(C)NC(=S)NC2CCCCC2)cc1 (configuration not stated),–,–,-8.4,–,–
Cc1ccc2nc(C(O)C(O)c3nc4ccc(C)cc4[nH]3)[nH]c2c1 (configuration not stated),–,–,–,–,–
O=C(NNC(=O)c1cc(-c2cccc(Br)c2)nc2ccccc12)c1csc(N2CCOCC2)n1,–,–,-7.56,–,–
O=C(COC(=O)c1ccc2[nH]c3c(c2c1)CCCC3)Nc1ccccc1Cl,–,–,–,–,–
Cc1nn(-c2ccccc2)c(C)c1NC(=O)COC(=O)c1cc(Br)ccc1O,–,–,-7.15,–,–
O=c1c2ccccc2nc(SCc2ccccc2Cl)n1Cc1ccccc1,–,–,–,-6.8,–
Cn1c(SCC(=O)N2CCCc3ccccc32)nnc1-c1c[nH]c2ccccc12,–,–,–,–,–
CNS(=O)(=O)c1cccc(C(=O)NCC(c2ccco2)N(C)C)c1 (configuration not stated),–,–,–,–,–
Cc1ccc(-n2c(SCC(N)=O)nnc2-c2ccccn2)cc1,–,–,–,–,–
Cn1c(-c2ccccc2F)cc2onc(-c3ccccc3)c2c1=O,·,–,·,–,–
CCCCOC(=O)c1ccc(NC(=O)Nc2ccc(OC)c(OC)c2)cc1,–,–,-7,–,–
CC(=O)c1ccc(S(=O)(=O)Nc2cccc(-c3ccc(N4CCOCC4)nn3)c2)cc1,–,–,–,–,–
O=C1OC(N2C(=O)CC[C@H]2C(=O)Nc2ccc3c(c2)OCO3)c2ccccc21 (some centres not stated),–,–,–,–,–
Cc1cc(N2CCOCC2)n2ncc(-c3ccccc3)c2n1,–,–,–,–,–
COc1ccc(CS(=O)(=O)CC(C)(O)c2ccccc2Cl)cc1 (configuration not stated),–,–,–,–,–
COc1ccc(OC)c(Nc2nc(N(C)c3ccccc3)nc(N)c2[N+](=O)[O-])c1,–,–,-8.1,–,–
CCN1CCN(c2oc(COc3ccc(Cl)cc3)nc2C#N)CC1,–,–,–,–,–
SMILES,RGS4 block,MrgX1 PAM,RGS4 pot,MrgX1 antag,MrgX1 agonist
CS(=O)(=O)N1CCN(C(=O)C2c3ccccc3Oc3ccccc32)CC1,–,–,-7.5,–,–
O=C(Cn1c(-c2ccccc2)c[n+]2ccsc12)c1ccc(Br)cc1,–,–,-8.13,–,–
O=C(CSc1nc2scc(-c3ccccc3)c2c(=O)[nH]1)NCCc1ccccc1,–,–,–,–,–
Cc1ccc(-c2nnc(N3CCOCC3)c3ccccc23)cc1S(N)(=O)=O,–,–,–,–,–
O=C(N/N=C/c1c[nH]c2ccc(Br)cc12)c1ccc2c(c1)OCO2,–,–,–,–,45.1
CCc1cccc(NC(=O)CCc2nc(-c3cccs3)no2)c1,–,–,–,–,–
Cn1c(=O)c(NCCO)c2c3c(cccc31)C(=O)c1ccccc1-2,–,–,-12,–,–
O=C(/C(=C/c1cccnc1)n1ccnc1)c1ccc(Cl)cc1Cl,–,–,–,–,33
Cc1cccc([C@@H]2[C@@H]3C(=O)N(Cc4ccccc4)C(=O)[C@@H]3[C@]3(Cc4ccc(Cl)cc4)C(=O)N(c4ccccc4)C(=O)N23)c1,–,–,–,-6.6,–
COc1ccc(CNC[C@@H](CCCCN(C)Cc2ccc(OC)cc2)N2C[C@H](c3ccccc3)N(CCc3ccc(Cl)c(Cl)c3)C(=O)C2=O)cc1,–,–,-8.2,–,–
C=C(C)[C@@H]1CCC2(C(=O)O)CC[C@]3(C)[C@H](CC[C@@H]4[C@@]5(C)CCC(=O)C(C)(C)[C@@H]5CC[C@]43C)[C@@H]12 (some centres not stated),–,–,–,-8.31,–
C=CCNc1nc(C)c(CNc2c(C)cc(C)cc2C)nc1C#N,–,–,–,–,–
CCc1noc(C)c1C(=O)Nc1cc(S(=O)(=O)N2CCOCC2)ccc1OC(C)C,–,–,–,–,–
CCC[N+]1(CC#CC(O)(c2ccccc2)C2CCCCC2)CCCCC1 (configuration not stated),–,–,-8.2,–,–
Cc1cc(C)n(-c2ccc(C(=O)O)cc2)n1,–,–,–,–,–
C#CC(C)(CC)NC(=O)c1cc2nc(C3CC3)cc(C(F)(F)F)n2n1 (configuration not stated),–,–,–,–,–
COc1ccc(CCNC(=O)C(=O)NCC2CCCN2S(=O)(=O)c2ccc(OC)cc2)cc1 (configuration not stated),–,–,-7.09,–,–
Cc1c(O)ccc2cc(S(=O)(=O)c3ccccc3)c(=O)oc12,–,–,-7.8,–,–
COC(=O)c1cccc(NC(=O)CCNC(=O)c2ccc([N+](=O)[O-])cc2)c1,–,–,–,-7.85,–
CS(=O)(=O)n1nc(-c2ccc(Cl)cc2)nc1N,–,–,–,–,–
COC(=O)C1(C(=O)OC)NOC2C(=O)N(c3ccccc3)C(=O)C21 (configuration not stated),–,–,–,-5.7,–
COc1ccc(N2CCN(S(=O)(=O)CCNC(=O)c3cc(=O)c4ccccc4o3)CC2)cc1,–,–,–,–,–
CCN1C(=O)N/C(=C/c2ccc(C)o2)C1=O,–,–,–,–,–
CSc1cccc(CN2CCCC(C(=O)Nc3cccc(-n4cccn4)c3)C2)c1 (configuration not stated),–,–,-7.3,–,–
Cc1nc2nc(C)c(CCC(=O)O)c(C)n2n1,–,–,–,–,–
SMILES,RGS4 block,MrgX1 PAM,RGS4 pot,MrgX1 antag,MrgX1 agonist
c1csc(-c2ccc3ccccc3n2)c1,–,–,–,–,–
COc1cccc(CN(C)C(=O)CCNC(=O)c2ccc(Br)cc2)c1,–,–,–,–,–
CCC1=NN2C(=N)/C(=C\c3cccn3-c3cccc(Cl)c3)C(=O)N=C2S1,–,11,–,–,–
COc1ccc(-c2nn(-c3ccccc3)cc2/C=C/C(=O)O)cc1[N+](=O)[O-],–,9.2,–,–,–
C#CCOCCOCCOCCNc1nc(N2CCN(C(=O)CCCCCCCCCCNC(=O)[C@H]([C@@H](C)CC)n3cc(CCCCN=C(N)N)nn3)CC2)nc(N2CCN(C(=O)CCCCCCCCCCNC(=O)[C@H](CO)n3cc(CCCCCN)nn3)CC2)n1,·,–,·,–,151
O=C(N/N=C/c1ccc(Cl)c([N+](=O)[O-])c1)c1cnccn1,–,–,–,-4.7,–
CCOC(=O)C1CCCN(C(=O)c2cc(Nc3ccc(OC)c(OC)c3)nc3ccccc23)C1 (configuration not stated),–,–,–,–,–
CC(C)(C)OC(=O)Nc1ncnc2c1ncn2C1OC(CO)C2OC(C)(C)OC21 (configuration not stated),–,–,–,–,–
